Assay results from paper PMC9218157 (Heliyon, 2022).
Marks after values point to notes of the source that are not given here.

Assays:
[1] = DPPH free radical scavenging activity; details: mean ± SE; concentration showing 50% of antioxidant activity
Procedure, shortened: (§1)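 Procedure taken from a cited method; the paper gives no reagent levels, times or read-out wavelength. Test compounds were a pyridine Schiff base ligand and its Cu(II) and Zn(II) complexes, with butylated hydroxyanisole (BHA) as positive control.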

[2] = ABTS cation radical scavenging activity; details: mean ± SE; concentration showing 50% of antioxidant activity
Procedure, shortened: as §1

[3] = Superoxide anion radical scavenging activity; details: mean ± SE; concentration showing 50% of antioxidant activity
Procedure, shortened: as §1

[4] = molecular target: T1, type-VI B porcine pancreatic α-amylase (Sus scrofa, UniProt P00690); test: Inhibition of α-amylase; type: biochemical
T1 sequence (P00690 16-511): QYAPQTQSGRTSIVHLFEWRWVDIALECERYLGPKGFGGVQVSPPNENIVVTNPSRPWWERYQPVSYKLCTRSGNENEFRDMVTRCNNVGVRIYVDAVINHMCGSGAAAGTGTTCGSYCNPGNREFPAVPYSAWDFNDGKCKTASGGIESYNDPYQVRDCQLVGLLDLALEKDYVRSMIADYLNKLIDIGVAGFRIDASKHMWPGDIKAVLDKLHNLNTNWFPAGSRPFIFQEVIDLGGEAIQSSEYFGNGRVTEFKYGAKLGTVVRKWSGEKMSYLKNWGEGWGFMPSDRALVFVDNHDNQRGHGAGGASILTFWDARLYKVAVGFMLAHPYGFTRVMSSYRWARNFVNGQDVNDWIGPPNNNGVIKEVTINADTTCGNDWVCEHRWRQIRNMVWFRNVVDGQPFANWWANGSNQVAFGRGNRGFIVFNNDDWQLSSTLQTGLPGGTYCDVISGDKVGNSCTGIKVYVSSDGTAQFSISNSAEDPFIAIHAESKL

EC50 Radical scavenging activities DPPH [1]: 3.10 ± 0.47^d mg/mL | EC50 Radical scavenging activities ABTS [2]: 4.65 ± 0.61^d mg/mL | EC50 Radical scavenging activities Superoxide [3]: 5.25 ± 2.35^d mg/mL | IC50 [4]: 11.3 mM
Compound: COc1cc(C=Nc2ccc([N+](=O)[O-])cn2)ccc1O [HL, 2-methoxy-4-(((5-nitropyridin-2-yl)imino)methyl)phenol]
